According to ChEMBL document CHEMBL1781932 (J Med Chem, 2011):
≈ marks a conversion by molar mass, not a printed value.

Tests used:
Type in all cases: functional
Staphylococcus aureus [1] = assay: Antimicrobial activity against tetracycline-susceptible Staphylococcus aureus isolate 101 by CLSI dilution method
Staphylococcus aureus [2] = assay: Antimicrobial activity against methicillin-, tetracycline-resistant Staphylococcus aureus isolate 161 harboring tetM gene by CLSI dilution method
Staphylococcus aureus [3] = assay: Antimicrobial activity against tetracycline-resistant Staphylococcus aureus isolate 158 harboring tetK gene by CLSI dilution method
Enterococcus faecalis [4] = assay: Antimicrobial activity against tetracycline-susceptible Enterococcus faecalis isolate 103 by CLSI dilution method
Summary of the method: (§1)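 Broth microdilution per CLSI in fresh cation-adjusted Mueller Hinton broth, kept at 4 °C before testing, with defibrinated horse blood added as appropriate. Strains were from ATCC. MIC in µg/mL. Runs were accepted when comparator antibiotics against ATCC quality-control strains fell within recommended ranges.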

Streptococcus pneumoniae [5] = assay: Antimicrobial activity against tetracycline-susceptible Streptococcus pneumoniae isolate 106 by CLSI dilution method; summary of the method: as §1
Escherichia coli [6] = assay: Antimicrobial activity against tetracycline-susceptible Escherichia coli isolate 107 by CLSI dilution method; summary of the method: as §1
Escherichia coli [7] = assay: Antimicrobial activity against tetracycline-resistant Escherichia coli isolate 155 harboring tetA gene by CLSI dilution method
Acinetobacter baumannii = assay: Antimicrobial activity against tetracycline-susceptible Acinetobacter baumannii isolate 110 by CLSI dilution method; summary of the method: as §1
Pseudomonas aeruginosa = assay: Antimicrobial activity against tetracycline-susceptible Pseudomonas aeruginosa isolate 111 by CLSI dilution method; summary of the method: as §1
Enterobacter cloacae = assay: Antimicrobial activity against tetracycline-susceptible Enterobacter cloacae isolate 108 by CLSI dilution method; summary of the method: as §1
Klebsiella pneumoniae [8] = assay: Antimicrobial activity against tetracycline-susceptible Klebsiella pneumoniae isolate 109 by CLSI dilution method; summary of the method: as §1
Klebsiella pneumoniae [9] = assay: Antimicrobial activity against tetracycline-resistant Klebsiella pneumoniae isolate 153 harboring tetA gene by CLSI dilution method
Streptococcus pneumoniae [10] = assay: Antimicrobial activity against tetracycline-resistant Streptococcus pneumoniae isolate 160 harboring tetM gene by CLSI dilution method
Enterococcus faecalis [11] = assay: Antimicrobial activity against tetracycline-resistant Enterococcus faecalis isolate 159 harboring […] gene by CLSI dilution method

Row | Compound | MIC (Staphylococcus aureus [1]) [µg/mL] | MIC (Staphylococcus aureus [2]) [µg/mL] | MIC (Staphylococcus aureus [3]) [µg/mL] | MIC (Enterococcus faecalis [4]) [µg/mL] | MIC (Streptococcus pneumoniae [5]) [µg/mL] | MIC (Escherichia coli [6]) [µg/mL] | MIC (Escherichia coli [7]) [µg/mL] | MIC (Acinetobacter baumannii) [µg/mL] | MIC (Pseudomonas aeruginosa) [µg/mL] | MIC (Enterobacter cloacae) [µg/mL] | MIC (Klebsiella pneumoniae [8]) [µg/mL] | MIC (Klebsiella pneumoniae [9]) [µg/mL] | MIC (Streptococcus pneumoniae [10]) [µg/mL] | MIC (Enterococcus faecalis [11]) [µg/mL]
1 | CN(C)[C@@H]1C(O)=C(C(N)=O)C(=O)[C@@]2(O)C(O)=C3C(=O)c4c(cc5c(N)cccc5c4O)C[C@H]3C[C@@H]12 | 2 (≈ 4.17 µM) | 4 (≈ 8.34 µM) | 2 (≈ 4.17 µM) | 4 (≈ 8.34 µM) | 2 (≈ 4.17 µM) | > 32 | > 32 | 8 (≈ 16.7 µM) | > 32 | > 32 | > 32 | > 32 | – | –
2 | COc1c2c(c(O)c3cc(F)ccc13)C(=O)C1=C(O)[C@]3(O)C(=O)C(C(N)=O)=C(O)[C@@H](N(C)C)[C@@H]3C[C@@H]1C2 | 0.125 (≈ 0.244 µM) | 0.5 (≈ 0.976 µM) | 0.125 (≈ 0.244 µM) | 0.5 (≈ 0.976 µM) | – | 16 (≈ 31.2 µM) | 16 (≈ 31.2 µM) | 1 (≈ 1.95 µM) | > 32 | > 32 | 32 (≈ 62.4 µM) | > 32 | 8 (≈ 15.6 µM) | –
3 | CNC(=O)Oc1c2c(c(O)c3cc(CN4CCC4)ccc13)C(=O)C1=C(O)[C@]3(O)C(=O)C(C(N)=O)=C(O)[C@@H](N(C)C)[C@@H]3C[C@@H]1C2 | 8 (≈ 13.2 µM) | – | – | 8 (≈ 13.2 µM) | 1 (≈ 1.65 µM) | 32 (≈ 52.8 µM) | > 32 | > 32 | > 32 | > 32 | > 32 | > 32 | 4 (≈ 6.59 µM) | –
4 | CCNCc1ccc2c(F)c3c(c(O)c2c1)C(=O)C1=C(O)[C@]2(O)C(=O)C(C(N)=O)=C(O)[C@@H](N(C)C)[C@@H]2C[C@@H]1C3 | 0.5 (≈ 0.927 µM) | 2 (≈ 3.71 µM) | – | 0.25 (≈ 0.463 µM) | 0.0313 (≈ 0.058 µM) | 1 (≈ 1.85 µM) | 8 (≈ 14.8 µM) | 1 (≈ 1.85 µM) | 16 (≈ 29.7 µM) | 2 (≈ 3.71 µM) | 4 (≈ 7.41 µM) | 8 (≈ 14.8 µM) | – | 2 (≈ 3.71 µM)
5 | COc1c2c(c(O)c3cc(CN(C)C)ccc13)C(=O)C1=C(O)[C@]3(O)C(=O)C(C(N)=O)=C(O)[C@@H](N(C)C)[C@@H]3C[C@@H]1C2 | 0.25 (≈ 0.453 µM) | 2 (≈ 3.63 µM) | 0.25 (≈ 0.453 µM) | 0.25 (≈ 0.453 µM) | 0.0156 (≈ 0.0283 µM) | – | 8 (≈ 14.5 µM) | 1 (≈ 1.81 µM) | 32 (≈ 58 µM) | – | 4 (≈ 7.25 µM) | – | 0.25 (≈ 0.453 µM) | –
6 | CN(C)[C@@H]1C(O)=C(C(N)=O)C(=O)[C@@]2(O)C(O)=C3C(=O)c4c(cc5ccc(CN6CCCC6)cc5c4O)C[C@H]3C[C@@H]12 | 0.5 (≈ 0.913 µM) | 2 (≈ 3.65 µM) | 0.25 (≈ 0.457 µM) | 0.25 (≈ 0.457 µM) | 0.0625 (≈ 0.114 µM) | 1 (≈ 1.83 µM) | – | 1 (≈ 1.83 µM) | > 32 | 4 (≈ 7.3 µM) | – | 4 (≈ 7.3 µM) | 0.125 (≈ 0.228 µM) | 2 (≈ 3.65 µM)
7 | CN(C)c1c2c(c(O)c3cc(CN4CCCC4)ccc13)C(=O)C1=C(O)[C@]3(O)C(=O)C(C(N)=O)=C(O)[C@@H](N(C)C)[C@@H]3C[C@@H]1C2 | 0.5 (≈ 0.846 µM) | 2 (≈ 3.39 µM) | 0.5 (≈ 0.846 µM) | 0.25 (≈ 0.423 µM) | < 0.0156 | 2 (≈ 3.39 µM) | 8 (≈ 13.5 µM) | 16 (≈ 27.1 µM) | > 32 | 16 (≈ 27.1 µM) | – | 32 (≈ 54.2 µM) | – | 2 (≈ 3.39 µM)
8 | CN(C)[C@@H]1C(O)=C(C(N)=O)C(=O)[C@@]2(O)C(O)=C3C(=O)c4c(cc5ccc(CN6CCC6)cc5c4O)C[C@H]3C[C@@H]12 | 0.5 (≈ 0.937 µM) | 2 (≈ 3.75 µM) | 0.5 (≈ 0.937 µM) | 0.5 (≈ 0.937 µM) | 0.125 (≈ 0.234 µM) | 1 (≈ 1.87 µM) | 8 (≈ 15 µM) | – | 32 (≈ 60 µM) | – | 4 (≈ 7.5 µM) | 8 (≈ 15 µM) | 0.25 (≈ 0.469 µM) | 4 (≈ 7.5 µM)
9 | CN(C)[C@@H]1C(O)=C(C(N)=O)C(=O)[C@@]2(O)C(O)=C3C(=O)c4c(cc5c(CN6CCC6)cccc5c4O)C[C@H]3C[C@@H]12 | 1 (≈ 1.87 µM) | 4 (≈ 7.5 µM) | 0.5 (≈ 0.937 µM) | 2 (≈ 3.75 µM) | 0.25 (≈ 0.469 µM) | 8 (≈ 15 µM) | > 32 | 32 (≈ 60 µM) | > 32 | – | 16 (≈ 30 µM) | > 32 | 2 (≈ 3.75 µM) | –
10 | CN(C)[C@@H]1C(O)=C(C(N)=O)C(=O)[C@@]2(O)C(O)=C3C(=O)c4c(cc5ccccc5c4O)C[C@H]3C[C@@H]12 | 1 (≈ 2.15 µM) | 1 (≈ 2.15 µM) | – | 0.5 (≈ 1.08 µM) | 0.25 (≈ 0.538 µM) | > 32 | > 32 | 8 (≈ 17.2 µM) | > 32 | – | – | – | 0.25 (≈ 0.538 µM) | –
